In ChEMBL document CHEMBL1773034 (J Nat Prod, 2011):
Activity calls are given as the source filed them. No cut-off for these calls is given here.

How the values were obtained:
THP-1 [1] = assay: Antiinflammatory activity against human THP1 cells assessed as inhibition of LPS-induced ZFP36 gene expression at 10 uM pretreated for 1 hr before LPS challenge measured after 2 hrs by RT-qPCR relative to control; format: functional
Method in brief: (§1)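 THP-1 monocytes, PMA-differentiated to macrophages, pretreated 1 h with compound in DMSO (0.1% final), then stimulated with 1 μg/mL LPS. Cells lysed in wells at 2, 4, 6 and 10 h post-LPS; TaqMan two-step RT-qPCR, ROX-normalized, ΔΔCT with unstimulated control set to 1. Means ± SE, three independent experiments.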

THP-1 [2] = assay: Antiinflammatory activity against human THP1 cells assessed as inhibition of LPS-induced NFKB p65 subunit translocation to nucleus at 10 uM pretreated for 1 hr before LPS challenge relative to control; format: functional
Method in brief: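 PMA-differentiated THP-1 macrophages pretreated 1 h (0.1% DMSO vehicle), then 1 μg/mL E. coli 0111:B4 LPS; harvested 1 h after LPS by trypsinization/scraping. Cytoplasmic and nuclear fractions separated; p65 quantified in each by transcription-factor ELISA-type kit, cytoplasm/nuclear ratio calculated. Means ± SE, three independent experiments, three measurements each.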

THP-1 [3] = assay: Antiinflammatory activity against human THP1 cells of assessed as inhibition of LPS-induced TNFalpha gene expression at 10 uM pretreated for 1 hr before LPS challenge measured after 2 to 10 hrs by RT-qPCR; format: functional, cell-based; method in brief: as §1
[4] = Cytotoxicity against human THP1 cells after 24 hrs by erythrosin B staining; format: cell-based; details: THP-1 cells, read-out: LD50
Method in brief: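 THP-1 monocytes given five increasing concentrations (1-50 μM for the flavone; 1-100 μM for indomethacin) from DMSO stocks, final DMSO 0.1%, in RPMI 1640 with 10% FBS. Incubated 24 h at 37 C, 5% CO2. Cells were mixed 1:1 with 0.1% erythrosin B in PBS and counted by hemocytometer, with unstained cells taken as viable. LD50 was calculated from dose-response curves.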

THP-1 [5] = assay: Antiinflammatory activity against human THP1 cells of assessed as inhibition of LPS-induced TNFalpha gene expression at 10 uM pretreated for 1 hr before LPS challenge measured after 2 hrs by RT-qPCR relative to control; format: functional; method in brief: as §1
RAW264.7 [6] = assay: Antiinflammatory activity against mouse RAW264.7 cells assessed as nitric oxide production; format: functional, cell-based
THP-1 [7] = assay: Antiinflammatory activity against human THP1 cells of assessed as inhibition of LPS-induced TNFalpha protein synthesis at 10 uM pretreated for 1 hr before LPS challenge measured after 2 to 10 hrs; format: functional, cell-based
[8] = target: T1, Prostaglandin G/H synthase 1 (Ovis aries, UniProt P05979); assay: Inhibition of ram seminal vesicle COX-1 assessed as PGE2 production from arachidonic acid after 20 mins enzyme immunoassay; format: tissue-based
T1 sequence (P05979 whole entry): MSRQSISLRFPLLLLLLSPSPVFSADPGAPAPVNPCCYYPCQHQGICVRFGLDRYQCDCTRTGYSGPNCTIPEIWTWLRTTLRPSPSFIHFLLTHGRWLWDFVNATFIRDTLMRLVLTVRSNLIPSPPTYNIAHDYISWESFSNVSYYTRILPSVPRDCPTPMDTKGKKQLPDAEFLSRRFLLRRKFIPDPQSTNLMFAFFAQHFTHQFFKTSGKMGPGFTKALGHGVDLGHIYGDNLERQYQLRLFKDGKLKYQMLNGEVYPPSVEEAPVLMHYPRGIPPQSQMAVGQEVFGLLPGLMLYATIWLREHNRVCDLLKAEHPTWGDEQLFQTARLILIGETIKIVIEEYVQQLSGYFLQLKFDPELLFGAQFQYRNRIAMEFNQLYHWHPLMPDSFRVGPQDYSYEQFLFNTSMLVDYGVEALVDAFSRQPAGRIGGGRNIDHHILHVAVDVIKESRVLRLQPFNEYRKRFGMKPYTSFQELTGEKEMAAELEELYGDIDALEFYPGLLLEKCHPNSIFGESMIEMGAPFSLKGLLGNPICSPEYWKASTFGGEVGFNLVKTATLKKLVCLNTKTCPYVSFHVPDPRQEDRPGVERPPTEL

THP-1 [9] = assay: Antiinflammatory activity against human THP1 cells of assessed as inhibition of LPS-induced TNFalpha protein synthesis at 10 uM pretreated for 1 hr before LPS challenge measured after 2 to 10 hrs relative to control; format: functional
[10] = Selectivity ratio of IC50 for human recombinant COX2 to IC50 for ram seminal vesicle COX1; format: tissue-based
Method in brief: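 Enzymes were human recombinant COX-2 (0.5 unit/reaction) and ram seminal vesicle COX-1 (1 unit/reaction), in 0.1 M Tris/HCl pH 8.0 with 5 μM hematin, 18 mM L-epinephrine, 50 μM EDTA. Compound in DMSO was preincubated 5 min at room temperature, then arachidonic acid was added for 20 min at 37 °C. PGE2 was read by competitive EIA at 405 nm. IC50 came from regression on ≥3 concentrations, with four independent experiments. Selectivity was taken as the COX-2/COX-1 IC50 ratio.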

[11] = target: T2, Prostaglandin G/H synthase 2 (Homo sapiens, UniProt P35354); assay: Inhibition of human recombinant COX-2 assessed as PGE2 production from arachidonic acid after 20 mins enzyme immunoassay
T2 sequence (P35354 whole entry): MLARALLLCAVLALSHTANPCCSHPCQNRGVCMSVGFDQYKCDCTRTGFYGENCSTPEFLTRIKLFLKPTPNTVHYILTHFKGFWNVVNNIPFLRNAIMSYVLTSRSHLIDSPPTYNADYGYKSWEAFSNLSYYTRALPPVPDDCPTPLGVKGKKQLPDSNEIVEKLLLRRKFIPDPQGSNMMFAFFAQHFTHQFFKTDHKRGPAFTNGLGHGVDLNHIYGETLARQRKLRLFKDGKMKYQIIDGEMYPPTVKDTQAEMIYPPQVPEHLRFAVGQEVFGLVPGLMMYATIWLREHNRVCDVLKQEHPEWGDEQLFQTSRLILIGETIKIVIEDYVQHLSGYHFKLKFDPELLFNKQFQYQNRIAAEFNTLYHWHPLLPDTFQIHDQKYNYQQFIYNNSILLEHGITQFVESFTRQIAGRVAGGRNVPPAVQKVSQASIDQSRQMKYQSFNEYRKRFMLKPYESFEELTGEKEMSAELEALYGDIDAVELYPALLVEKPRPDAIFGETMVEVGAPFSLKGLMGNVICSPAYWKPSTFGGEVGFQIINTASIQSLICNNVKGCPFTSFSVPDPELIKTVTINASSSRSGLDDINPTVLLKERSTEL

RAW264.7 [12] = assay: Antiinflammatory activity against mouse RAW264.7 cells assessed as iNOS gene expression; format: functional, cell-based
THP-1 [13] = assay: Antiinflammatory activity against human THP1 cells of assessed as inhibition of LPS-induced COX-2 gene expression at 10 uM pretreated for 1 hr before LPS challenge measured after 4 hrs by RT-qPCR; format: functional, cell-based; method in brief: as §1
THP-1 [14] = assay: Antiinflammatory activity against human THP1 cells assessed as increase in LPS-induced ZFP36 gene expression at 10 uM pretreated for 1 hr before LPS challenge measured after 4 hrs by RT-qPCR relative to control

Compound	Activity (THP-1 [1])	Activity (THP-1 [2])	Activity (THP-1 [3])	CC50 at 24 h [4]	Ratio (THP-1 [5])	Activity (RAW264.7 [6])	fold change (FC) (THP-1 [1])	Activity (THP-1 [7])	fold change (FC) (THP-1 [2])	IC50 [8]	Ratio (THP-1 [9])	Ratio IC50 [10]	IC50 [11]	Activity (RAW264.7 [12])	Activity (THP-1 [13])	Ratio (THP-1 [14])
COc1ccc2c(c1)c(CC(=O)O)c(C)n2C(=O)c1ccc(Cl)cc1 [INDOMETHACIN]	Active	Active	Active	> 100 µM	–	–	–	–	–	–	–	–	–	–	–	–
CC(C)=CCc1c(-c2ccc(O)cc2O)oc2cc3c(c(O)c2c1=O)C=CC(C)(C)O3 [CUDRAFLAVONE B]	–	–	Active	47.6 µM	5.8	Dose-dependent effect	5.8	Active	3.2	1.5 µM	20	1.7	2.5 µM	Dose-dependent effect	Active	2
